Data published in publication PMC5269645 (Journal of the American Chemical Society, 2016).
Read-outs that look alike come from different tables or passages of the source.

Key:
BtGH99 [1] = target: T1, BtGH99 (Bacteroides thetaiotaomicron, UniProt Q8A109); details: read-out: KD values, BtGH99; ITC; cited from earlier work
T1 sequence (Q8A109 18-382): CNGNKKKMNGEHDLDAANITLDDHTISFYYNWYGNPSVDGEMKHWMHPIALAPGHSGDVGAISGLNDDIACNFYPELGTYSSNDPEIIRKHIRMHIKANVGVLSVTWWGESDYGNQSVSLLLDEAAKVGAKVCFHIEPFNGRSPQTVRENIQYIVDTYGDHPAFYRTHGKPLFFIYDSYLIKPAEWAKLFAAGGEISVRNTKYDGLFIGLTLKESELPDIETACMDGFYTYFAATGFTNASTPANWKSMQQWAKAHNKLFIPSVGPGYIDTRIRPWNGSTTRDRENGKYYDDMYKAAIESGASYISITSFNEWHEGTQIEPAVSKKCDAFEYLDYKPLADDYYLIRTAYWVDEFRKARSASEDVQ

BxGH99 [2] = details: read-out: KD values, BxGH99; ITC; cited from earlier work
BxGH99 [3] = target: T2, BxGH99 (Bacteroides xylanisolvens, UniProt D6D1V7); assay: 2D NMR; format: binding
T2 sequence (D6D1V7 13-380): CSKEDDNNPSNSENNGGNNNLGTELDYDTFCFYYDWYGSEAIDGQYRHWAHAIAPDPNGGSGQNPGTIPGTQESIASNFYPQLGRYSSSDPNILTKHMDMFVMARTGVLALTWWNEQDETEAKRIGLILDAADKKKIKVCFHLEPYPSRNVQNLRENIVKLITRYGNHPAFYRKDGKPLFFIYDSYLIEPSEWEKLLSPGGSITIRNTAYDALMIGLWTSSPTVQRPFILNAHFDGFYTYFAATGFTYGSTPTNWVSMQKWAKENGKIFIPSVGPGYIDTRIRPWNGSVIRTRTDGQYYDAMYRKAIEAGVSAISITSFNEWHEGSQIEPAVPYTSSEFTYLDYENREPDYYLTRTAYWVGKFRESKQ
Outline: (§1)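 1H–15N SOFAST-HMQC spectra of 15N-labeled enzyme (average 58 μM) recorded for 1 h at 298 K in 50 mM potassium phosphate pH 7.0, 50 mM KCl, 5% D2O. Active-site Arg Nε-Hε peak (R295, Bx numbering) served as reporter. Bound fraction from peak intensities at several protein/ligand ratios, fitted against free ligand for KD. Duplicate points; Monte Carlo error propagation (n = 10 000), standard deviation.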

BtGH99 [4] = target: T1, BtGH99; assay: 2D NMR; format: binding
Outline: as §1

various glycosidases = details: cited from earlier work
rat endomannosidase = details: read-out: IC50, rat endomannosidase; inhibition of cleavage of 14C-labeled GlcMan9GlcNAc; cited from earlier work

OC[C@H]1CNCC(O[C@H]2O[C@H](CO)[C@@H](O)[C@H](O)[C@H]2O)[C@@H]1O (stereo partly drawn) [compound 2, GlcIFG]
Kd (BtGH99 [1]): 630 nM

OC[C@H]1CNCC(O[C@H]2O[C@H](CO)[C@@H](O)[C@H](O)[C@@H]2O)[C@@H]1O (stereo partly drawn) [compound 3, ManIFG]
Kd (BxGH99 [2]): 270 nM
Kd (BtGH99 [1]): 140 nM

OC[C@H]1OCC[C@@H](O[C@H]2O[C@H](CO)[C@@H](O)[C@H](O)[C@@H]2O)[C@@H]1O [compound 5, α-D-Mannopyranosyl-(1→3)-1,2-dideoxy-D-mannopyranose]
Kd (BxGH99 [3]): 221 ± 11 µM
affinity relative to ManGlucal, fold worse, BxGH99 (BxGH99 [3]; ratio of KD values): 8 fold
Kd (BtGH99 [4]): 53 ± 5 µM

OC[C@H]1CNC(O)[C@@H](O)[C@@H]1O (stereo partly drawn) [noeuromycin]
times more tightly bound than isofagomine (various glycosidases): 2–4000 times

OC[C@H]1O[C@H](O[C@@H]2C=CO[C@H](CO)[C@H]2O)[C@@H](O)[C@@H](O)[C@@H]1O [compound 7, α-D-Mannopyranosyl-(1→3)-1,5-anhydro-2-deoxy-D-arabino-hex-1-enitol]
Kd (BxGH99 [3]): 111 ± 11 µM
Kd (BtGH99 [4]): 15 ± 1.9 µM

OC[C@H]1NC[C@@H](O)[C@@H](O[C@H]2O[C@H](CO)[C@@H](O)[C@H](O)[C@H]2O)[C@@H]1O [compound 1, GlcDMJ]
Kd (BtGH99 [1]): 24000 nM
IC50 (rat endomannosidase): 1700 nM

OC[C@H]1OCC[C@@H](O[C@H]2O[C@H](CO)[C@@H](O)[C@H](O)[C@H]2O)[C@@H]1O [compound 4, GlcddMan]
IC50 (rat endomannosidase): 3800 nM
